Measurements from different studies.
Lines come from different studies, so protocols differ.
Target: Serine/threonine-protein kinase pim-2 (PIM2, Homo sapiens, UniProt Q9P1W9)

| Structure (SMILES) | effect on | mode | method | concentration | quantity | result |
| --- | --- | --- | --- | --- | --- | --- |
| N#CC1(c2ccccn2)CCN(Cc2cc(C(=O)O)c(=O)n3ccccc23)CC1 | cell-free assay | – | competition with immobilised ligand | 1 µM | remaining binding | 100% |
| O=c1[nH]c2ccccc2n1C1CCN(Cc2ccc(-c3[nH]c4cc5ncnc5cc4nc3-c3ccccc3)cc2)CC1 | cell-free assay | – | – | 0.5 µM | remaining signal | 111% |
| C#Cc1n[nH]c2c(-c3cn(C(C)c4ccccn4)c(=O)[nH]c3=O)cc(F)cc12 (stereo not drawn) | enzyme activity | inhibitor | – | 1 µM | inhibition | -1.5% |
| Cn1cncc1[C@](O)(COc1ccc(C#N)cc1-c1ccc(OC(F)(F)F)cc1)c1ccc(C#N)cc1 | cell-free assay | – | competition with immobilised ligand | 1 µM | remaining binding | 84% |
| COc1ncccc1-c1cnn2ccc(N3CCN(C(=O)OC(C)C)CC3)nc12 | binding | – | competition with immobilised ligand | 1 µM | remaining binding | 100% |
| Cn1cc(-c2cccc(N3CCc4c(sc5c4CC(C)(C)C5)C3=O)c2CO)cc(Nc2ccncn2)c1=O | enzyme activity | inhibitor | – | 1 µM | inhibition | 1% |
| Nc1ncc(-c2nc(N3CCOCC3)nc(N3CCOCC3)n2)c(C(F)F)n1 | binding | – | competition with immobilised ligand | 10 µM | remaining binding | 92% |
| Cn1cc(-c2cc(F)cc(N3CCn4c(cc5c4CCCC5)C3=O)c2CO)cc(Nc2ccc(N3CCN(C4COC4)CC3)cn2)c1=O | enzyme activity | inhibitor | – | 0.1 µM | inhibition | -1% |
| COc1cc(Nc2ncc(F)c(Nc3ccc4c(n3)NC(=O)C(C)(C)O4)n2)cc(OC)c1OC | binding | – | competition with immobilised ligand | 10 µM | inhibition | 0% |
| C#Cc1n[nH]c2c(-c3cn([C@@H](C)c4ccccc4)c(=O)[nH]c3=O)cc(F)cc12 | enzyme activity | inhibitor | – | 0.1 µM | inhibition | 3.2% |
| Cc1nn(C)cc1-c1nc2c(N3CCN(Cc4ccc(Cl)cc4)CC3)c(Cl)cnc2[nH]1 | binding | – | competition with immobilised ligand | 1 µM | remaining binding | 100% |
| CC(C)(C)c1cc(C=C(C#N)C#N)cc(Br)c1O | enzyme activity | inhibitor | – | 0.5 µM | remaining activity | 115% |
